Screening results from PubChem.
In the library only some 3.7% were active in any assay of this set; here they are far more common.
MC4R antag cAMP: human MC4R antagonism in cAMP assay | MC4R-expressing cells, MTII-stimulated cAMP, LANCE TR-FRET | inhibition, % at 6.5 µM | hit rate 0.48% among 360,000 | AID 540295;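 active means inhibition above its plate's cutoff, the mean of tested wells on that plate plus 3 SD, cut at about 29% in these data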
Target sequence (P32245 whole entry, looked up): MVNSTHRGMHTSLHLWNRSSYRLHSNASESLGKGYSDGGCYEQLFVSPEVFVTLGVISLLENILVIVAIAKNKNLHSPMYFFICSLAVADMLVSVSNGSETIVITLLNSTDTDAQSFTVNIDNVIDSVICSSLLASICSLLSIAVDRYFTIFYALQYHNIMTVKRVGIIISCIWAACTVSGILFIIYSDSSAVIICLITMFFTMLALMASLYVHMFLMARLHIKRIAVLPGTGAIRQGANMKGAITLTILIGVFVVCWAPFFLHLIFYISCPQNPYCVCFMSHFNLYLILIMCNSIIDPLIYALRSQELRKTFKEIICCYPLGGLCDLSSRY
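System – human MC4R-expressing U2OS cells · Also added – Melanotan II · Dosing – one concentration, 6.5 µM nominal · Timing – 30-min compound, 1-h challenge, 1-h detection, room temperature · Measured by – Eu-cAMP/anti-cAMP TR-FRET, emission 671 nm · Replicates – singlicate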
Myeloid diff 2: promotes myeloid progenitor differentiation. ER-HoxA9 myeloid progenitors, lysozyme-GFP differentiation, flow cytometry. calls only at 10 µM. hit rate 1% among 360,000. AID 624256;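 active means normalized GFP-positive differentiation at or above the plate's own cutoff, the solvent-only control mean plus 3 SD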;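 further: cells exposed to compound for four days before flow analysis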
MC4R barr agon: activates human MC4R beta-arrestin recruitment | P32245 | U2OS MC4R beta-arrestin complementation, luminescence; percent of melanotan II response, DMSO zero | activation, % at 8.9 µM | hit rate 0.98% among 360,000;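 active means activation above a per-plate cutoff, the mean activation of sample wells on that plate plus 3 SD, cut at about 8% in these data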
EBI2 block: antagonists of human EBI2 receptor; inhibition, % at 5 µM; AID 651636; EBI2 beta-arrestin recruitment, luminescence, 7a,25-OHC stimulated; hit rate 0.81% among 360,000; P32249; in the data active means inhibition above about 38%;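 further: enzyme fragment complementation signal reports receptor beta-arrestin coupling in cells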
Exocytosis inh: lytic granule exocytosis inhibition; inhibition, % at 10 µM; TALL-104 LAMP-1 surface exposure, flow cytometry; cells stimulated with thapsigargin and PMA; hit rate 0.66% among 360,000;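 active means inhibition above about 55%, limit read from the data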
Exocytosis CP01: blocks lytic granule exocytosis; shares compounds with Exocytosis inh; TALL-104 cells, LAMP-1 externalization, flow cytometry; stimulated with PMA plus thapsigargin; inhibition, % at 10 µM; hit rate 11% among 1,500; in the data active means inhibition above about 60%
Of the large screens only hits and unclear results are named; the others gave an inactive call (follow-up assays come after a bar, where shown).

CN(c1ccccc1)S(=O)(=O)c1ccc(C(=O)NCCc2ccc(F)cc2)cc1	Exocytosis inh 72 | Exocytosis CP01 inactive
CC(=O)c1cccc(-c2ccnc3c2CC(C(=O)NCc2ccco2)O3)c1 (stereo not given)	none (no result: Myeloid diff 2)
Nc1nc(N)nc(C2C=CCCC2)n1 (stereo not given)	none
CCc1nc2ccc(C(=O)Nc3cccc(OC)c3)cn2c1N(CC)Cc1cccc(Br)c1	none
Cc1ccc(Cl)cc1N1CCN(c2cccc[n+]2C)CC1	Myeloid diff 2 inconclusive
CC(NC(=O)CC12CC3CC(CC(C3)C1)C2)C(=O)O (stereo not given)	Exocytosis inh 63 | Exocytosis CP01 inactive
CN1C(=O)S/C(=C\c2ccccc2OCc2ccc(C(=O)O)cc2)C1=O	none
Cc1ccc2sc(N(CCCN(C)C)C(=O)c3ccc(S(=O)(=O)N(C)Cc4ccccc4)cc3)nc2c1C	Exocytosis inh 66 | Exocytosis CP01 inactive
Cc1ccc(Cl)cc1N1CCN(S(=O)(=O)c2cccc(S(=O)(=O)N3CCCC3)c2)CC1	Exocytosis inh 77 | Exocytosis CP01 inactive
